Screening results: PubChem BioAssay, several laboratories
NR2E3 ag-1: inhibitors of NR2E3-RetCOR corepressor binding, primary screen, NR2E3 agonist project, biochemical, TR-FRET, GST-NR2E3, biotin-RetCOR | 1536-well | inhibition of corepressor binding, % at 4.78 µM | 0.12% of 320,000 active | AID 2300, 2010;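 active = percent inhibition above the cutoff of mean plus 3 SD of all tested compounds, set per screening campaign, cut at about 20% in these data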;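 note: 0% = DMSO wells and 100% = biotin wells as full block of FRET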
Target sequence (Q9Y5X4 whole entry, looked up): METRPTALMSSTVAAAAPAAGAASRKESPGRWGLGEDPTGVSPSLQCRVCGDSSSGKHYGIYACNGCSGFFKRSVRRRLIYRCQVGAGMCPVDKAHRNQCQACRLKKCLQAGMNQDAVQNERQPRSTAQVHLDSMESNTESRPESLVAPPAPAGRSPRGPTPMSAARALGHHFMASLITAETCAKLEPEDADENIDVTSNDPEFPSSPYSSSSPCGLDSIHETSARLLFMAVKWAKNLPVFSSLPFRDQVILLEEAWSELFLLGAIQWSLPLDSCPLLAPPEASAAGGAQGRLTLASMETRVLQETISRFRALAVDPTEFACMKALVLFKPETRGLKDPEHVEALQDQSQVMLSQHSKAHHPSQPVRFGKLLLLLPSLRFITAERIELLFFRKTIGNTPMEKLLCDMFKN
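System: GST-tagged NR2E3 plus biotinylated RetCOR corepressor; Amount: 1.35 nM GST-tagged NR2E3 final; Dosing: single nominal compound dose of 4.8 µM; Schedule: 5 h incubation at 4 °C; Technique: TR-FRET with europium anti-GST and streptavidin-D2, 340 nm excitation; Controls: biotin wells as high control, 0.6% DMSO wells as low control.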
GASC-1 inh: inhibitors of GASC-1 histone demethylase, primary screen, biochemical, fluorescence, DELFIA europium; inhibition, % at 2.35 µM; 0.069% of 330,000 active; AID 2099, 2009; GST-JMJD2C(1-420) H3K9me3 demethylation;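 active = more than half of a compound's replicate wells show inhibition beyond 50%, single wells judged on their own value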;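 note: signal counts dimethyl H3K9 product captured on neutravidin plate; 0% = median of DMSO wells and 100% = 0.3 times that DMSO median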
DAX1 inh-1: DAX1 (NR0B1) inhibitors on StAR promoter, primary screen, cell-based, luminescence, SF-1 (NR5A1), full-length DAX-1; AID 652010, 2013; 1.1% of 370,000 active; HEK293T StAR-luciferase reporter, SF-1/DAX-1 repression relief; inhibition, % at 6.8 µM;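 active = inhibition above the mean over all tested compounds plus 3 SD, cut at about 3.6% in these data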;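 note: 0% = DAX-1 cells with DMSO and 100% = cells lacking DAX-1 with DMSO; higher inhibition means more luminescence from relief of DAX-1 repression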
DAX1 inh-2: DAX1 (NR0B1) inhibitors, primary screen, cell-based, HEK293, Gal4-DAX1, luciferase luminescence | Nuclear receptor subfamily 0 group B member 1 (Homo sapiens), P51843 | HEK293 Gal4-DAX1 luciferase reporter | inhibition, % at 6.75 µM | 0.99% of 340,000 active | AID 504766, 2011;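 active = inhibition above the mean over all tested compounds plus 3 SD, cut at about 4.2% in these data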;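 note: 0% = DAX1-transfected cells with DMSO and 100% = empty-vector control cells with DMSO; inhibition shows as a rise in luminescence from relieved DAX1 repression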
Target sequence (P51843 207-470 limits assumed): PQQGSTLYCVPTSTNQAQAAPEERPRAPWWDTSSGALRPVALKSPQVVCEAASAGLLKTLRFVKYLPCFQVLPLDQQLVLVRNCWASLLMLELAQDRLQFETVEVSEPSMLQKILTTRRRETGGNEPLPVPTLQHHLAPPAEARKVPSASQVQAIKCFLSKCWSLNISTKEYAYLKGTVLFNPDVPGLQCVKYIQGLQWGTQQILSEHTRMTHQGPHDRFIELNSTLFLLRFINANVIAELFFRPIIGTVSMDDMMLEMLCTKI
SMARCA2 activ: SMARCA2 (BRM) function activators, primary screen, cell-based, luminescence, high throughput; MG213 cells, MMTV-luciferase reporter, dexamethasone, overnight; activation, % at 9.1 µM; 1% of 370,000 active; in the data active = activation above about 7.8%;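 note: 0% = vehicle wells and 100% = reference activator wells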
NR2E3 ag-2: NR2E3 agonists in two-hybrid cells, primary screen, cell-based, luminescence, CHO-S, Gal4-NCOR/VP16-NR2E3. Photoreceptor-specific nuclear receptor (Homo sapiens), Q9Y5X4. luciferase. inhibition of corepressor binding, % at 3.98 µM. 0.35% of 360,000 active;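 active = inhibition above the mean of all tested compounds plus 3 SD, cut at about 70% in these data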;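 note: 0% = DMSO with NR2E3 transfected cells and 100% = cells lacking NR2E3 construct; higher means lower luciferase signal from less NR2E3 corepressor binding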
An asterisk follows results filed as active. Compounds with a hit are over-represented: about 3.2% of the library has one in this group of screens.

For Cn1c(=O)c(C(=O)Nc2ccccn2)c(O)c2ccccc21 the results were NR2E3 ag-1 3.3, GASC-1 inh -4.1, DAX1 inh-1 3.9*, DAX1 inh-2 3.7, SMARCA2 activ 5.5 and NR2E3 ag-2 -130.5.
For Cc1ccsc1C(=O)NCCc1nnc2ccccn12 the results were NR2E3 ag-1 2.5, GASC-1 inh 8.3, DAX1 inh-1 0.2, DAX1 inh-2 3.0, SMARCA2 activ 7.8* and NR2E3 ag-2 -65.9.
Screening CCOC(=O)c1ccc(N=c2scc(C)n2CC)cc1 returned NR2E3 ag-1 3.2, GASC-1 inh 4.6, DAX1 inh-1 2.0, DAX1 inh-2 0.1, SMARCA2 activ 7.8* and NR2E3 ag-2 -121.1.
Screening Cc1cc(/C=N/NC(=O)c2ccccc2F)c(C)n1-c1ccccc1 returned NR2E3 ag-1 1.1, GASC-1 inh 2.4, DAX1 inh-1 2.7, DAX1 inh-2 3.0, SMARCA2 activ 4.4 and NR2E3 ag-2 -95.2.
CCCCNCc1cc2ccccc2o1 was read as NR2E3 ag-1 -1.9, GASC-1 inh 4.8, DAX1 inh-1 0.6, DAX1 inh-2 4.5*, SMARCA2 activ 2.3 and NR2E3 ag-2 2.4.
Screening COc1ccc(/C=N/NC(=O)c2c(C)nnn2-c2nonc2N)cc1OC returned NR2E3 ag-1 0.7, GASC-1 inh 6.0, DAX1 inh-1 -0.2, DAX1 inh-2 5.8*, SMARCA2 activ 0.3 and NR2E3 ag-2 -12.8.
`C[C@H]1CN([C@@H](C)CO)C(=O)CCCn2cc(nn2)CO[C@@H]1CN(C)C(=O)NC1CCCCC1` gave DAX1 inh-1 4.1*, SMARCA2 activ -2.9 and NR2E3 ag-2 19.3.
COc1cccc(C(=O)N/N=C(\C)c2ccc(NC(=O)Cc3ccccc3)cc2)c1OC was read as GASC-1 inh -2.8, DAX1 inh-1 3.8*, DAX1 inh-2 1.5, SMARCA2 activ -0.6 and NR2E3 ag-2 -96.6.
Screening O=C(NCCC1=CCCCC1)NC12CC3CC(CC(C3)C1)C2 returned NR2E3 ag-1 0.7, GASC-1 inh 3.5, DAX1 inh-1 3.7*, DAX1 inh-2 0.2, SMARCA2 activ -0.6 and NR2E3 ag-2 -113.2.
Screening Cc1noc(C)c1COc1ccc(CC(=O)NC2CCCCCC2)cc1 returned NR2E3 ag-1 2.0, GASC-1 inh 4.0, DAX1 inh-1 -0.6, DAX1 inh-2 4.7*, SMARCA2 activ -2.5 and NR2E3 ag-2 17.9.
For Cc1ccccc1NC(=O)c1ccc2c(c1)N(C)CCS2 the results were NR2E3 ag-1 2.2, GASC-1 inh 8.1, DAX1 inh-1 3.6*, DAX1 inh-2 2.3, SMARCA2 activ 1.2 and NR2E3 ag-2 -38.0.
`CCCCN1CCS(=O)(=O)N(Cc2cn(Cc3ccccc3Br)nn2)C(C(=O)OC)C1` (stereo not drawn) gave DAX1 inh-1 -1.1 and SMARCA2 activ -1.9.
N#C/C(N=Nc1ccccc1O)=N\Nc1ccccc1O was read as NR2E3 ag-1 -3.7, GASC-1 inh 86.7*, DAX1 inh-1 -1.2, DAX1 inh-2 -1.7, SMARCA2 activ -5.1 and NR2E3 ag-2 -5.8.
For COC(=O)C1CN(Cc2cn(Cc3ccc(C)cc3)nn2)CCS(=O)(=O)N1Cc1ccccc1 (stereo not drawn) the results were DAX1 inh-1 -0.6 and SMARCA2 activ 0.8.
O=C(/C=C/c1ccccc1)Nc1cc(S(=O)(=O)N2CCOCC2)ccc1N1CCOCC1 was read as DAX1 inh-1 0.3, DAX1 inh-2 4.5*, SMARCA2 activ -2.1 and NR2E3 ag-2 28.8.
Screening C/C(=N\NC(=O)c1ccc(C)cc1C)c1ccc2c(c1)Nc1ccccc1S2 returned NR2E3 ag-1 -1.4, GASC-1 inh -2.2, DAX1 inh-1 0.5, DAX1 inh-2 0.1, SMARCA2 activ 10.6* and NR2E3 ag-2 -44.7.
Screening CC(c1nnc(SCC(=O)N(C)C2CCS(=O)(=O)C2)n1-c1ccccc1)N(C)C (stereo not drawn) returned NR2E3 ag-1 4.0, GASC-1 inh 1.8, DAX1 inh-1 3.7*, DAX1 inh-2 0.3, SMARCA2 activ -2.3 and NR2E3 ag-2 -12.8.
For CC(C)c1cccc(C(C)C)c1NC(=S)Nc1cccc(Cl)c1 the results were NR2E3 ag-1 0.1, GASC-1 inh -12.0, DAX1 inh-1 -0.3, DAX1 inh-2 5.7*, SMARCA2 activ -0.7 and NR2E3 ag-2 -19.8.
For CCCCC[C@@H](C)N1C[C@@H](COCc2ccccc2)Oc2cc(N3CC[C@H](N(C)C)C3)ccc2S1(=O)=O the results were DAX1 inh-1 4.1*, SMARCA2 activ -3.2 and NR2E3 ag-2 -10.3.
Fc1ccc(OCc2cc(-c3ccccc3)no2)cc1 was read as NR2E3 ag-1 -3.0, GASC-1 inh 2.4, DAX1 inh-1 1.2, DAX1 inh-2 4.0, SMARCA2 activ 3.9 and NR2E3 ag-2 -112.0.
Screening c1ccc(CCn2nnc3ccccc32)cc1 returned NR2E3 ag-1 3.5, GASC-1 inh -0.6, DAX1 inh-1 2.4, DAX1 inh-2 6.3*, SMARCA2 activ 1.3 and NR2E3 ag-2 -70.8.
For COc1ccc(C2=Nc3ccccc3NC(=O)C2N(C(=O)c2cnc(C)cn2)c2ccc(N3CCOCC3)cc2)cc1 (stereo not drawn) the results were DAX1 inh-1 3.7*, SMARCA2 activ -1.7 and NR2E3 ag-2 -17.3.
Screening CC(O)CNc1ncnc2nc[nH]c12 (stereo not drawn) returned NR2E3 ag-1 1.4, GASC-1 inh 12.4, DAX1 inh-1 -0.6, DAX1 inh-2 1.6, SMARCA2 activ -0.7 and NR2E3 ag-2 -18.0.
For Cc1ccc(-n2c(SCC(=O)C(C)(C)C)nnc2-c2cccc(C)c2)cc1 the results were DAX1 inh-1 -2.3 and SMARCA2 activ -4.6.
Screening O=C1C[C@@H]2CCN3C(=O)CCC[C@@H]([C@H]23)[C@@H]1Cc1ccccc1 returned DAX1 inh-1 3.9*, DAX1 inh-2 -1.1, SMARCA2 activ 0.9 and NR2E3 ag-2 -24.6.
c1ccc(CNc2c3ccccc3nc3ccccc23)cc1 was read as NR2E3 ag-1 1.7, GASC-1 inh -12.5, DAX1 inh-1 -0.8, DAX1 inh-2 -1.8, SMARCA2 activ 7.0 and NR2E3 ag-2 -97.9.
`COc1ccc(N/N=C(\C#N)C(N)=O)cc1` gave NR2E3 ag-1 1.2, GASC-1 inh -4.0, DAX1 inh-1 0.8, DAX1 inh-2 1.2, SMARCA2 activ 1.1 and NR2E3 ag-2 12.4.
Cc1occc1-c1nnc(SCC(=O)N2CCCCC2C)o1 (stereo not drawn) was read as NR2E3 ag-1 2.7, GASC-1 inh -0.8, DAX1 inh-1 0.1, DAX1 inh-2 -1.4, SMARCA2 activ -3.0 and NR2E3 ag-2 -11.7.
